What was measured:
solubility in water = type: physicochemical; settings: in words
SHIP1 [1] = target: T1, SHIP1 (Homo sapiens, UniProt Q92835); assay: malachite green assay for phosphatase activity, SHIP1; type: biochemical; settings: described in words; for Inhibition of SHIP1: malachite green assay, compounds evaluated at 1 mM; for selectivity between SHIP1 and SHIP2: malachite green assay at 1 mM
T1 sequence (Q92835 1-1189): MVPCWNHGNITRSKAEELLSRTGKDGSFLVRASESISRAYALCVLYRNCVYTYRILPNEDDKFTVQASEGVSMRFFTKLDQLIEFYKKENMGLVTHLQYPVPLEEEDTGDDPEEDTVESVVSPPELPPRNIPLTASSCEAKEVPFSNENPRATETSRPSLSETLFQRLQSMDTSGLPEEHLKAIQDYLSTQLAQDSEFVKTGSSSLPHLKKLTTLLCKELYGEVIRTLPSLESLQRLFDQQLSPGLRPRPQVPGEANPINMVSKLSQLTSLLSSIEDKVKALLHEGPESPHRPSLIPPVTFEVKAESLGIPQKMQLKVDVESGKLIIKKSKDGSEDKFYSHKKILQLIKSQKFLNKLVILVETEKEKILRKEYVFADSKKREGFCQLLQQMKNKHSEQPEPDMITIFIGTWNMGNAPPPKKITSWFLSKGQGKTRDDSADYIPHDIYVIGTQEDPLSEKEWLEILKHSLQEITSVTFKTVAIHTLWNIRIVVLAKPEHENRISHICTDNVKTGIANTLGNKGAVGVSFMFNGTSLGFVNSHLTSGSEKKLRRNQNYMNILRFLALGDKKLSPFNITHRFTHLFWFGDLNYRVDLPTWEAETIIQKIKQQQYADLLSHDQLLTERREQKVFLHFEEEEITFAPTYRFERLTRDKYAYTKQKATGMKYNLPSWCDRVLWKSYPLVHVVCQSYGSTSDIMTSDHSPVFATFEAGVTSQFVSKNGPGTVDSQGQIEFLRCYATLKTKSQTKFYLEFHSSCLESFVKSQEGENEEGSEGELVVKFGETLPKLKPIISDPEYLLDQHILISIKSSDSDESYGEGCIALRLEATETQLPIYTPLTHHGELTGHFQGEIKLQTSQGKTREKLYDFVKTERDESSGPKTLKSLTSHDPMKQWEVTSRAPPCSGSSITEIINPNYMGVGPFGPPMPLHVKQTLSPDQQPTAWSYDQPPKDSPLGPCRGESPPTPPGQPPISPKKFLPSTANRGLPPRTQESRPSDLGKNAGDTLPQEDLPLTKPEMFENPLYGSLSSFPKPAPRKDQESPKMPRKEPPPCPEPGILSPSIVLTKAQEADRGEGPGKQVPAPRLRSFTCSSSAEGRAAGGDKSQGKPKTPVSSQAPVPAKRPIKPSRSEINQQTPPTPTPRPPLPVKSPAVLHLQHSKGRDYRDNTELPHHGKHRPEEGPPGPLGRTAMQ
In short: (§1)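 Phosphate released from C8-PI(3,4,5)P3 (short-chain substrate used to avoid micelles) measured by malachite green colorimetric readout. Reactions contained only SHIP enzyme, buffer and substrate, with no surfactant. Test compounds were tested at 1 mM from DMSO/buffer mixtures. Values are means of at least 3 measurements, with standard deviation.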

SHIP2 [2] = target: T2, SHIP2 (Homo sapiens, UniProt O15357); assay: malachite green assay for phosphatase activity, SHIP2; type: biochemical; settings: compounds evaluated at 1 mM, described in words
T2 sequence (O15357 1-1258): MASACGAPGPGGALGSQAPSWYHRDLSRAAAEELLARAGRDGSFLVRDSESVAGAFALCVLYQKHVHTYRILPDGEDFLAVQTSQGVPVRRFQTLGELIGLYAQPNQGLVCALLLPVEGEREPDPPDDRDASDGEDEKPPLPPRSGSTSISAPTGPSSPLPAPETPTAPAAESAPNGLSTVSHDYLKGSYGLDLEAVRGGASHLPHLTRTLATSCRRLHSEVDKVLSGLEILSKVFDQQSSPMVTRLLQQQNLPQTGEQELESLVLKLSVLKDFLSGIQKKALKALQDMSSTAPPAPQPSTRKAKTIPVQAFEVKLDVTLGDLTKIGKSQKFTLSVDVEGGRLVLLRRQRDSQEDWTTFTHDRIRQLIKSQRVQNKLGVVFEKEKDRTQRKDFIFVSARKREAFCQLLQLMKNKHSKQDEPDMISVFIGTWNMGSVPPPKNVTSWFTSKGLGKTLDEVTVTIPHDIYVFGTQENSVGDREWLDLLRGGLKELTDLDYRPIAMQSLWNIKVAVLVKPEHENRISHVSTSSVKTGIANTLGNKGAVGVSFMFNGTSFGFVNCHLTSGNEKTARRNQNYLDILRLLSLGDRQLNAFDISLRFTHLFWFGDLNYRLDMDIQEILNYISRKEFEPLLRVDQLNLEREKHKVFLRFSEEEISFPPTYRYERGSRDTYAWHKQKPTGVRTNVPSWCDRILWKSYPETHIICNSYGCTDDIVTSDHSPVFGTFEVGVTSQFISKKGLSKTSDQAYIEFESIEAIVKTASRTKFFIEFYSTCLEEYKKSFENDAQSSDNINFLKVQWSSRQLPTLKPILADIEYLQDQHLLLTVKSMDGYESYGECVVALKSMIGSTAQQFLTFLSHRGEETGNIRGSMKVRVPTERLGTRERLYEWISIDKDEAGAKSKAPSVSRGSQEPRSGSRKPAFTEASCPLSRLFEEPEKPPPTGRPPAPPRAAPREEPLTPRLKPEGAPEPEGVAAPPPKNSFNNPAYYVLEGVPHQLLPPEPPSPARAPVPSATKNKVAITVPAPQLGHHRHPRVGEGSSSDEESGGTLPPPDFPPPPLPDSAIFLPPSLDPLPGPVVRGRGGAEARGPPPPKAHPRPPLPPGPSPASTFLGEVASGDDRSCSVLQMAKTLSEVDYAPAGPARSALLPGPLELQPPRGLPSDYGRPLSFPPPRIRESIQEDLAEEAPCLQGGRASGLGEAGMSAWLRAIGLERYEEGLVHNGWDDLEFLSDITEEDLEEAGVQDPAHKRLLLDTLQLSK
In short: as §1

solubility in DMSO = settings: in words
SHIP1 [3] = target: T1, SHIP1; assay: fluorescence polarization; type: biochemical; settings: general statement in the docking discussion
SHIP2 [4] = target: T2, SHIP2; settings: ref 19a; cited from earlier work
microglial cell lines = settings: a number of microglial cell lines; cited from earlier work
SHIP1 [5] = target: T1, SHIP1; settings: read-out: IC50 for SHIP1; cited from earlier work
mice = settings: treatment of mice; cited from earlier work

| SMILES | solubility in water (solubility in water) | Inhibition of SHIP1 (SHIP1 [1]) | Inhibition of SHIP2 (SHIP2 [2]) | other results |
| --- | --- | --- | --- | --- |
| CC(C)CCC[C@@H](C)[C@H]1CC[C@H]2[C@@H]3CC[C@H]4CC(N)C(N)C[C@]4(C)[C@H]3CC[C@]12C (stereo partly shown) [Compound 45] | insoluble in water | – | – | – |
| CC(C)CCCC(C)C1CCC2C3CCC4CC(O)C(N)CC4(C)C3CCC12C (stereo not shown) [Compound 37] | insoluble in water | significant inhibition of SHIP1 | – | – |
| CC(C)CCC[C@@H](C)[C@H]1CC[C@H]2[C@@H]3CC[C@H]4C[C@@H](N)[C@H](N)C[C@]4(C)[C@H]3CC[C@]12C [Compound 47] | insoluble in water | least effective inhibitors | least effective inhibitors | – |
| CC(C)CCC[C@@H](C)[C@H]1CC[C@H]2[C@@H]3CC[C@H]4C[C@H](N(C)C)CC[C@]4(C)[C@H]3CC[C@]12C [Compound 15] | – | active | significantly less effect | selectivity between SHIP1 and SHIP2 (SHIP1 [1]): selective inhibition of SHIP1 |
| CC(C)CCC[C@@H](C)[C@H]1CC[C@H]2[C@@H]3CC[C@H]4C[C@H](NS(C)(=O)=O)CC[C@]4(C)[C@H]3CC[C@]12C [Compound 12] | – | inactive | inactive | – |
| CC(C)CCC[C@@H](C)[C@H]1CC[C@H]2[C@@H]3CCC4C[C@H](N)CC[C@]4(C)[C@H]3CC[C@]12C.Cl (stereo partly drawn) [Compound 1, 3α-Aminocholestane Hydrochloride] | – | significant activity | significant activity | solubility in DMSO (solubility in DMSO): insoluble in DMSO; solubility in DMSO (solubility in DMSO; listed as 3AC): nearly insoluble in DMSO; selectivity between the two SHIP paralogs (SHIP1 [3]): some selectivity for SHIP1; selective for SHIP1 over SHIP2 (SHIP2 [4]): at least 4 fold; selectivity between SHIP1 and SHIP2 (SHIP1 [1]): more selectivity for SHIP1; microglial phagocytosis of dead neurons (microglial cell lines): much less effective; IC50 (SHIP1 [5]): ~10 µM; in vivo bioactivity (mice): in vivo bioactivity comparable to genetic phenotypes observed in SHIP knockout mice |
| CC(=O)NC1CCC2(C)C(CCC3C2CCC2(C)C(C(C)CCCC(C)C)CCC32)C1 (stereo not shown) [Compound 13] | – | inactive | inactive | – |
| CC(C)CCCC(C)C1CCC2C3CCC4CC(N)CCC4(C)C3CCC12C.Cl (stereo not shown) [Compound 11] | – | significant activity | significant activity | – |
